Results from different studies.
Lines come from different studies, so protocols differ.
Sample: plasma

| Compound | system | setting | quantity | value |
| --- | --- | --- | --- | --- |
| CS(=O)(=O)CCC#N | human | oral, 100 mg, multiple doses, once daily | AUC | 70300 ng·h/mL |
| CC(C)(O)c1ccccc1-c1ccc2[nH]c(/C=C/c3ccc(C(F)(F)F)cc3)nc2c1 | male human | oral, 30 mg, single dose, fasted, healthy volunteers | AUC(0-t) | 5160 ng·h/mL |
| Cn1cc(-c2ccc(S(=O)(=O)[C@@H]3C[C@@H](C(=O)NC4(C#N)CC4)N(C(=O)C4(C(F)(F)F)CC4)C3)c(C(F)(F)F)c2)cn1 | human | oral, 10 mg, single dose, fasted, healthy volunteers | AUC(0-inf) | 995 ng·h/mL |
| CC(C)n1cc(C#N)c2cc(-n3cc(C(=O)O)cn3)ccc21 | human | oral, 200 mg, single dose, fasted, healthy volunteers | AUC(0-t) | 43900 ng·h/mL |
| Cc1ccc(C(=O)N(CCCN)[C@@H](c2oc3cc(Cl)ccc3c(=O)c2Cc2ccccc2)C(C)C)cc1 | human | intravenous, 4 mg/m², single dose, patients, infusion | AUC | 5160 ng·h/mL |
| Cn1c(=O)oc2ccc(-c3ccc(C[C@@H](C#N)NC(=O)[C@@H]4CNCCCO4)cc3)cc21 | male human | oral, 35 mg, single dose, healthy volunteers | AUC | 13.2 µM·h |
| COc1ccc([C@@H]2CN(C(=O)[C@@H](O)CO)C[C@@]2(C)[C@@H](C)O)cc1OC1CN(c2ccc(C)cn2)C1 | human | oral, 40 mg, single dose, healthy volunteers | AUC(0-t) | 7650 ng·h/mL |
| COCCOc1cnc2ccn([C@H](C)c3nnc4c(F)cc(-c5cnn(C)c5)cn34)c(=O)c2c1 | human | oral, 300 mg, multiple doses, once daily, patients | AUC(0-t) | 55900 ng·h/mL |
| COc1cc(C(=O)NC2CCN(C)CC2)c(F)cc1Nc1ncc(C(F)(F)F)c(Oc2cccc3c2C(=O)N(C)C3)n1 | human | oral, 300 mg, multiple doses, once daily, steady state, patients | AUC | 79.6 µM·h |
| CO[C@H]1CC[C@H](N2C(=O)CNc3ncc(-c4ccc(C(C)(C)O)nc4)nc32)CC1 | human | oral, 15 mg, multiple doses, patients | AUC(0-t) | 383 ng·h/mL |
| CCc1nc2c(C)cc(N3CCN(CC(=O)N4CC(O)C4)CC3)cn2c1N(C)c1nc(-c2ccc(F)cc2)c(C#N)s1 | human | oral, 150 mg, single dose, fed, healthy volunteers | AUC(0-inf) | 6700 ng·h/mL |
